According to ChEMBL document CHEMBL1250539, “OGA inhibition by GlcNAc-selenazoline” (Bioorg Med Chem, 2010):
The source made the active and inactive calls. The calls are words filed in the database; no cut-off is given here.

How the values were obtained:
[1] = molecular target: T1, Solute carrier family 2, facilitated glucose transporter member 4 (Mus musculus) (UniProt P14142); test: Inhibition of insulin-induced GLUT4 translocation into plasma membrane of mouse differentiated 3T3L1 cells at 40 uM after 16 hrs by Western blotting relative to control; settings: 3T3-L1
T1 sequence (whole entry): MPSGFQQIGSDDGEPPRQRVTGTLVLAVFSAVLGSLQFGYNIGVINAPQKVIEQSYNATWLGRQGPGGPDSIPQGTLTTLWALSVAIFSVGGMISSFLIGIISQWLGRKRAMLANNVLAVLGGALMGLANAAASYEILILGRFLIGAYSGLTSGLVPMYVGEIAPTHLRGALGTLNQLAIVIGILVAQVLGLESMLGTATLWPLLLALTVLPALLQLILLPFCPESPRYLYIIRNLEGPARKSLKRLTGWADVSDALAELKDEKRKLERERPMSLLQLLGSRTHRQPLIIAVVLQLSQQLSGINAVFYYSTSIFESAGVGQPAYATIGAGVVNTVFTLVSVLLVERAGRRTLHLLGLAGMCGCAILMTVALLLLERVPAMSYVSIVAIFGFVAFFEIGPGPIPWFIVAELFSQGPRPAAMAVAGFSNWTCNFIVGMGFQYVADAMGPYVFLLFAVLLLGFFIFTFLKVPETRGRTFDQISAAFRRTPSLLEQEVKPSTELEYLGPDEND
How it was run: (§1)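 Differentiated 3T3-L1 adipocytes (day 8) were held 16 h in serum-free DMEM with 4 mM glucose, with or without 40 μM inhibitor. They were re-fed and stimulated with 30 nM insulin for 20 min. Surface GLUT4 was photolabeled with 250 μM Bio-ATB-BMPA at 300 nm. Lysate (600 μg) underwent streptavidin pull-down and anti-GLUT4 immunoblotting, and surface GLUT4 was compared with untreated cells.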

[2] = molecular target: 3-phosphoinositide-dependent protein kinase 1 (Mus musculus) (UniProt Q9Z2A0); test: Activation of PDK1
Sequence of 3-phosphoinositide-dependent protein kinase 1 (Mus musculus) (Q9Z2A0 whole entry, looked up): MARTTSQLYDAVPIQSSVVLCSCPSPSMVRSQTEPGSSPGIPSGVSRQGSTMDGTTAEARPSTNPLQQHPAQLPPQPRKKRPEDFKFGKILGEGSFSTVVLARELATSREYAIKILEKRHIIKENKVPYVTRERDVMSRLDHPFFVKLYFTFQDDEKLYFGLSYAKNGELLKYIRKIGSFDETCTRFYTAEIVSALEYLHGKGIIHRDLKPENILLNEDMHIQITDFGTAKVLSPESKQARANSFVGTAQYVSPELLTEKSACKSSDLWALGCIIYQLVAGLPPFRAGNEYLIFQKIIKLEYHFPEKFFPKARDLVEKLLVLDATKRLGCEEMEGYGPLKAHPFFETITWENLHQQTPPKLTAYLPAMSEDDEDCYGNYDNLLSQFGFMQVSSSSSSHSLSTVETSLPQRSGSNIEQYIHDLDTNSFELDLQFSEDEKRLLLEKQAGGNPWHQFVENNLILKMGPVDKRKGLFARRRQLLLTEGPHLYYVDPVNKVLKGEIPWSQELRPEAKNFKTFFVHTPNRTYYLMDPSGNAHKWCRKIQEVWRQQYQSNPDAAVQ

[3] = Competitive inhibition of Streptomyces plicatus hexosaminidase
HT-29 = test: Induction of hyper-O-GlcNAc-ylation in human HT-29 cells assessed as increase of O-GlcNAc level at 40 uM after 48 hrs Western blotting; type: functional, cell-based
How it was run: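 HT-29 cells seeded at 1.0 × 10^5 per well in McCoy's 5a + 10% FBS, with or without 40 μM inhibitor, 37 °C for 2 days. Lysed in Tris pH 8.0/DTT/Triton X-100 with protease inhibitors and sonicated. 20 μg protein per lane run on 10% SDS gel and blotted. Probed with anti-O-GlcNAc RL2 (1:1000) and IR-dye anti-mouse secondary; infrared imaging.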

[4] = molecular target: T2, Beta-hexosaminidase subunit beta (Homo sapiens) (UniProt P07686); test: Inhibition of human placental lysosomal hexosaminidase B at 5 uM
T2 sequence (whole entry): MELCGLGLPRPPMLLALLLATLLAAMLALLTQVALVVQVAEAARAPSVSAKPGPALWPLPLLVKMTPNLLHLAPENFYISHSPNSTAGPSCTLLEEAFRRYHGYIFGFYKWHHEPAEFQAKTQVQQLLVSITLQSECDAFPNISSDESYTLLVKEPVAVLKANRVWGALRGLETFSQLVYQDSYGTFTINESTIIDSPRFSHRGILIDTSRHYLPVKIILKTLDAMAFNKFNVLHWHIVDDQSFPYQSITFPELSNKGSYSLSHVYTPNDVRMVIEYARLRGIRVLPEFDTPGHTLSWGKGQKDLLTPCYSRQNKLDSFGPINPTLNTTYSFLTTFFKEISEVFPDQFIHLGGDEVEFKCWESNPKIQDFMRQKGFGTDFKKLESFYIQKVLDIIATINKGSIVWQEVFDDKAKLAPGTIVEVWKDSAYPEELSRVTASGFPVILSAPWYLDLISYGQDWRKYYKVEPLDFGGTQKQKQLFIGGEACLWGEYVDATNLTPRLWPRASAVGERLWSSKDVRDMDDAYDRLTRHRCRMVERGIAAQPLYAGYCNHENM

Protein O-GlcNAcase = molecular target: T3, Protein O-GlcNAcase (Homo sapiens, UniProt O60502); test: Inhibition of human O-GlcNAcase after 5 mins by Lineweaver-Burke plot analysis
T3 sequence (O60502 whole entry): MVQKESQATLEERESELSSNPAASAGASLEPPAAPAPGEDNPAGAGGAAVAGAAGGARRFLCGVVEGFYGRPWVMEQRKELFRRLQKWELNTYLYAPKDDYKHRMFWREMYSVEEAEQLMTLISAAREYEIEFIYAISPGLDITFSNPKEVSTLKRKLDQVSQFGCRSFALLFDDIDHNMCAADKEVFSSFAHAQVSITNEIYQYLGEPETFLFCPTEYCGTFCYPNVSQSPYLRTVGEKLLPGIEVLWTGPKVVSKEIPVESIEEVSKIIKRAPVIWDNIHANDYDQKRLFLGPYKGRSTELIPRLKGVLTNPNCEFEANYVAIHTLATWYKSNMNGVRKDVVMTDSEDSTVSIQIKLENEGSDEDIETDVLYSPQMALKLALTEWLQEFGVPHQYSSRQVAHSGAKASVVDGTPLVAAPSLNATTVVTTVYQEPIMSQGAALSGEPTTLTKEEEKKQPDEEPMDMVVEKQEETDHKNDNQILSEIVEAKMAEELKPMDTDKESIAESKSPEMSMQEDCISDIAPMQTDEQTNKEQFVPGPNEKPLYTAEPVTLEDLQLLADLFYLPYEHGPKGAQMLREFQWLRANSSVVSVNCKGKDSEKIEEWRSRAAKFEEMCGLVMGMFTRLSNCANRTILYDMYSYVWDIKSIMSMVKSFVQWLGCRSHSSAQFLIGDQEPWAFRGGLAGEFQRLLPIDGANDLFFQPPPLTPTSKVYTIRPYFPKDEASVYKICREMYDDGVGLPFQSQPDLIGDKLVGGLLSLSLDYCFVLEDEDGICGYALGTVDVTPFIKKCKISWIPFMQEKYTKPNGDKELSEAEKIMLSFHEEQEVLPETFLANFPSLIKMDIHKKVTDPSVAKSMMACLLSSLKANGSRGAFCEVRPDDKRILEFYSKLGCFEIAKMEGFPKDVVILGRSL

3T3-L1 = test: Effect on GLUT4 level in mouse differentiated 3T3L1 cells; type: functional, cell-based; how it was run: as §1
[5] = molecular target: RAC-alpha serine/threonine-protein kinase (Mus musculus) (UniProt P31750); test: Activation of AKT
Sequence of RAC-alpha serine/threonine-protein kinase (Mus musculus) (P31750 whole entry, looked up): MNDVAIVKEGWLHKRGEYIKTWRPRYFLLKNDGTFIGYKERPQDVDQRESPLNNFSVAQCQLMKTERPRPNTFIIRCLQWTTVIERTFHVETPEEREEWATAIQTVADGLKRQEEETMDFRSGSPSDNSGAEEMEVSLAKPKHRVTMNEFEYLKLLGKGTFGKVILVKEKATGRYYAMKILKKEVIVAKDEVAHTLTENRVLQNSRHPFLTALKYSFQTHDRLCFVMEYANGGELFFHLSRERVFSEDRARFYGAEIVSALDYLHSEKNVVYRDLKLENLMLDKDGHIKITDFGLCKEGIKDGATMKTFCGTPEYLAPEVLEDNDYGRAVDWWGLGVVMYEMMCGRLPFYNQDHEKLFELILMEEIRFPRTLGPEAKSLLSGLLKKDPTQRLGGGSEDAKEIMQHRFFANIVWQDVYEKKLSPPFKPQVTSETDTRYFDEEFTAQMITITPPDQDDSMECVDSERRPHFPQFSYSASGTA

HeLa = test: Induction of hyper-O-GlcNAc-ylation in human HeLa cells assessed as increase of O-GlcNAc level at 40 uM after 48 hrs Western blotting; type: functional, cell-based
How it was run: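 HeLa cells seeded at 1.0 × 10^5 per well in DMEM + 10% FBS, ±40 μM inhibitor, 37 °C, 2 days. Washed in PBS, pelleted and lysed with M-PER reagent. Equal protein (20 μg) separated on 10% gel. Western blot with RL2 anti-O-GlcNAc (1:1000) and IR-dye anti-mouse secondary; infrared imaging.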

[6] = molecular target: T4, Beta-hexosaminidase subunit alpha (Homo sapiens) (UniProt P06865); test: Inhibition of human placental lysosomal hexosaminidase A at 5 uM
T4 sequence (whole entry): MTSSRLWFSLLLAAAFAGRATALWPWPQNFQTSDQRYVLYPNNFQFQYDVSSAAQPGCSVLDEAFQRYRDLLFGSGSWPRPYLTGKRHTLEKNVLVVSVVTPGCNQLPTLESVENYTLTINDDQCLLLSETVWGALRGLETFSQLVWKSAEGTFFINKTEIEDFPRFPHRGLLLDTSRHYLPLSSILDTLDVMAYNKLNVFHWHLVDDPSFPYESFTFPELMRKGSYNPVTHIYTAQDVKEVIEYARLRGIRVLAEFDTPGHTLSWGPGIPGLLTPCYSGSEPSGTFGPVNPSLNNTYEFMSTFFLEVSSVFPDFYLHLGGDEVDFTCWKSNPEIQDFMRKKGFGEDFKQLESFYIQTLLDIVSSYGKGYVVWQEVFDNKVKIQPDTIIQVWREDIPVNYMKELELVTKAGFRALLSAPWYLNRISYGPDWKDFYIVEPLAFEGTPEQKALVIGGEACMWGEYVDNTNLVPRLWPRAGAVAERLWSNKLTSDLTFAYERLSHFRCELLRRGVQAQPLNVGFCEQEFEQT
How it was run: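 Human placental Hex A was incubated with 50 μM fluorescein di(GlcNAc) substrate ± 5 μM inhibitor in 100 mM citrate/phosphate pH 6.5 without GalNAc at 37 °C for 30 min. The reaction was stopped with 0.5 M Na2CO3 and read by fluorescence (ex 485 / em 535 nm). Percent inhibition was taken against activity without inhibitor.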

Compound: CC1=N[C@@H]2[C@@H](O)[C@H](O)[C@@H](CO)O[C@@H]2[Se]1
- inhibition [1]: 16.3%
- Activity [2]: Active
- Ki [3]: 170 µM
- Activity (HT-29): Active
- inhibition [4]: Active
- Ki (Protein O-GlcNAcase): 0.7 µM
- Activity (3T3-L1): inactive
- Activity [5]: Active
- Activity (HeLa): Active
- inhibition [6]: Active

Compound: CC1=N[C@@H]2[C@@H](O)[C@H](O)[C@@H](CO)O[C@@H]2S1
- inhibition [1]: 43%
- Activity [2]: Active
- Ki [3]: 20 µM
- Activity (HT-29): Active
- inhibition [4]: Active
- Activity (3T3-L1): inactive
- Activity [5]: Active
- Activity (HeLa): Active
- inhibition [6]: Active
